Test results taken from ChEMBL document CHEMBL1131241, “Cyclic HIV protease inhibitors: design and synthesis of orally bioavailable, pyrazole P2/P2' cyclic ureas with improved potency” (J Med Chem, 1998).

Tests used:
[1] = Bioavailability as maximal plasma concentration in rats after 10 mg/kg oral dose; format: ADME, organism-based; set-up: dose 10 mg/kg, route oral; conditions: rat
MT2 [2] = experiment: Cytotoxicity was determined by 50% reduction in the number of viable MT2 cells with HIV-1RF; format: functional; conditions: Homo sapiens, read-out: TC50 (the source's name)
Procedure, shortened: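 TC50 taken as concentration giving 50% fewer viable cells, with viability read by tetrazolium dye metabolism.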

MT2 [3] = experiment: Concentration which reduced the concentration of HIV viral RNA by 90% from the level measured in an untreated infected culture; format: functional; conditions: Homo sapiens
Procedure, shortened: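 MT-2 cells infected with HIV-1 RF. Uninfected cells preincubated 30 min with serial dilutions of compound in culture medium, then virus added; cultured 3 days at 37 °C, 5% CO₂. Lysed cells assayed for HIV RNA by microtiter plate hybridization. IC90 = concentration lowering viral RNA 90% versus untreated infected culture.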

[4] = target: Human immunodeficiency virus type 1 protease (Human immunodeficiency virus 1, UniProt Q72874); experiment: Inhibition of HIV protease, measured by assaying the cleavage of a fluorescent peptide substrate using HPLC
[5] = Bioavailability as maximal plasma concentration in dogs after 2.5 mg/kg oral dose; format: ADME, organism-based, Canis lupus familiaris; set-up: dose 2.5 mg/kg, route oral; conditions: dog

Compound	Cmax [1] [nM]	Cmax [5] [nM]	CC50 (MT2 [2]) [nM]	IC90 (MT2 [3]) [nM]	Ki [4] [nM]
O=C1N(Cc2cccc(-c3cc[nH]n3)c2)[C@H](Cc2ccccc2)[C@H](O)[C@@H](O)[C@@H](Cc2ccccc2)N1Cc1cccc(-c2cc[nH]n2)c1	68		4200	20	0.027
O=C(NCCN1CCOCC1)c1cccc(CN2C(=O)N(Cc3cccc(-c4cc[nH]n4)c3)[C@H](Cc3ccccc3)[C@H](O)[C@@H](O)[C@H]2Cc2ccccc2)c1			43000	128	0.052
CC(=O)c1cccc(CN2C(=O)N(Cc3cccc(C(C)=O)c3)[C@H](Cc3ccccc3)[C@H](O)[C@@H](O)[C@H]2Cc2ccccc2)c1	500		20000	39	0.06
CC(C)(C)C(=O)c1cccc(CN2C(=O)N(Cc3cccc(C(=O)C(C)(C)C)c3)[C@H](Cc3ccccc3)[C@H](O)[C@@H](O)[C@H]2Cc2ccccc2)c1					3.6
CC/C(=N/O)c1cccc(CN2C(=O)N(Cc3cccc(/C(CC)=N/O)c3)[C@H](Cc3ccccc3)[C@H](O)[C@@H](O)[C@H]2Cc2ccccc2)c1			5000	7	0.031
O=C1N(Cc2ccc(O)cc2)[C@H](Cc2ccccc2)[C@H](O)[C@@H](O)[C@@H](Cc2ccccc2)N1Cc1cccc(-c2cc[nH]n2)c1			4800	30	0.021
O=C1N(Cc2cccc(-c3nc[nH]n3)c2)[C@H](Cc2ccccc2)[C@H](O)[C@@H](O)[C@@H](Cc2ccccc2)N1Cc1cccc(-c2nc[nH]n2)c1			53000	128	0.052
CCC(=O)c1cccc(CN2C(=O)N(Cc3cccc(C(=O)CC)c3)[C@H](Cc3ccccc3)[C@H](O)[C@@H](O)[C@H]2Cc2ccccc2)c1			> 80000	142	0.21
O=C1N(Cc2cccnc2)[C@H](Cc2ccccc2)[C@H](O)[C@@H](O)[C@@H](Cc2ccccc2)N1Cc1cccc(-c2cc[nH]n2)c1			6300	94	0.17
O=C1N(Cc2cccc(-c3ncc[nH]3)c2)[C@H](Cc2ccccc2)[C@H](O)[C@@H](O)[C@@H](Cc2ccccc2)N1Cc1cccc(-c2ncc[nH]2)c1			78000	234	0.16
O=C1N(Cc2cccc(-c3c[nH]nn3)c2)[C@H](Cc2ccccc2)[C@H](O)[C@@H](O)[C@@H](Cc2ccccc2)N1Cc1cccc(-c2c[nH]nn2)c1			47000	94	0.17
O=C1N(Cc2cccc(C(=O)C(F)(F)F)c2)[C@H](Cc2ccccc2)[C@H](O)[C@@H](O)[C@@H](Cc2ccccc2)N1Cc1cccc(C(=O)C(F)(F)F)c1			5400	33	0.037
O=C1N(Cc2cccc(-c3cn[nH]c3)c2)[C@H](Cc2ccccc2)[C@H](O)[C@@H](O)[C@@H](Cc2ccccc2)N1Cc1cccc(-c2cn[nH]c2)c1	75		1400	32	0.62
O=C1N(Cc2cccc(-c3c[nH]cn3)c2)[C@H](Cc2ccccc2)[C@H](O)[C@@H](O)[C@@H](Cc2ccccc2)N1Cc1cccc(-c2c[nH]cn2)c1	< 42		8800	84	0.19
O=C1N(Cc2cccc(/C(=N/O)C(F)(F)F)c2)[C@H](Cc2ccccc2)[C@H](O)[C@@H](O)[C@@H](Cc2ccccc2)N1Cc1cccc(/C(=N\O)C(F)(F)F)c1			14000	714	3.9
CCCC(=O)c1cccc(CN2C(=O)N(Cc3cccc(C(=O)CCC)c3)[C@H](Cc3ccccc3)[C@H](O)[C@@H](O)[C@H]2Cc2ccccc2)c1			> 77000	1440	1.4
O=Cc1cccc(CN2C(=O)N(Cc3cccc(C=O)c3)[C@H](Cc3ccccc3)[C@H](O)[C@@H](O)[C@H]2Cc2ccccc2)c1	260		19000	36	0.44
CCC/C(=N/O)c1cccc(CN2C(=O)N(Cc3cccc(/C(CCC)=N/O)c3)[C@H](Cc3ccccc3)[C@H](O)[C@@H](O)[C@H]2Cc2ccccc2)c1			3700	64	0.031
O=C1N(Cc2cccc(-c3nnn[nH]3)c2)[C@H](Cc2ccccc2)[C@H](O)[C@@H](O)[C@@H](Cc2ccccc2)N1Cc1cccc(-c2nnn[nH]2)c1			78000	> 70000	6.6

Further lines, with some results ahead:

Cmax [1] [nM]	Cmax [5] [nM]	Compound	CC50 (MT2 [2]) [nM]	IC90 (MT2 [3]) [nM]	Ki [4] [nM]
2250		Nc1cccc(CN2C(=O)N(Cc3cccc(N)c3)[C@H](Cc3ccccc3)[C@H](O)[C@@H](O)[C@H]2Cc2ccccc2)c1 [MOZENAVIR]			
320		COC(=O)c1cccc(CN2C(=O)N(Cc3cccc(-c4cc[nH]n4)c3)[C@H](Cc3ccccc3)[C@H](O)[C@@H](O)[C@H]2Cc2ccccc2)c1	5700	32	0.14
780		O=C1N[C@H](Cc2ccccc2)[C@H](O)[C@@H](O)[C@@H](Cc2ccccc2)N1Cc1cccc(-c2cc[nH]n2)c1	21000	67	0.26
	850	Nc1cccc(CN2C(=O)N(Cc3cccc(-c4cc[nH]n4)c3)[C@H](Cc3ccccc3)[C@H](O)[C@@H](O)[C@H]2Cc2ccccc2)c1	6800	27	0.035
110		O=C1N(Cc2cccc(CO)c2)[C@H](Cc2ccccc2)[C@H](O)[C@@H](O)[C@@H](Cc2ccccc2)N1Cc1cccc(-c2cc[nH]n2)c1	20000	234	0.16
60		C/C(=N/O)c1cccc(CN2C(=O)N(Cc3cccc(/C(C)=N/O)c3)[C@H](Cc3ccccc3)[C@H](O)[C@@H](O)[C@H]2Cc2ccccc2)c1	81000	2	0.018
300		O=C1N(Cc2cccc(/C=N\O)c2)[C@H](Cc2ccccc2)[C@H](O)[C@@H](O)[C@@H](Cc2ccccc2)N1Cc1cccc(/C=N/O)c1	16000	5	0.01
